Reference: ChEMBL document CHEMBL3734675, “Synthesis, antimycobacterial and antibacterial activity of fluoroquinolone derivatives containing an 3-alkoxyimino-4-(cyclopropylanimo)methylpyrrolidine moiety” (2015)
In brackets after ≈: the same amount, converted by molar mass.

Columns and labels:
Type in all cases: functional
Pseudomonas aeruginosa [1] = test: Antibacterial activity against Pseudomonas aeruginosa 14-15 after 18 to 24 hrs by two-fold serial dilution method
Summary of the method: (§1)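 Twofold serial dilution in agar media against Gram-positive and Gram-negative strains. Plates incubated at 35 °C for 18–24 h. MIC read as the lowest compound concentration giving complete inhibition of bacterial growth.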

Klebsiella pneumoniae [2] = test: Antibacterial activity against Klebsiella pneumoniae 14-4 after 18 to 24 hrs by two-fold serial dilution method; summary of the method: as §1
Pseudomonas aeruginosa [3] = test: Antibacterial activity against Pseudomonas aeruginosa 14-9 after 18 to 24 hrs by two-fold serial dilution method; summary of the method: as §1
Staphylococcus aureus [4] = test: Antibacterial activity against methicillin-resistant Staphylococcus aureus 14-4 after 18 to 24 hrs by two-fold serial dilution method
Summary of the method: (§2)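 Agar media, standard twofold serial dilution. MIC is the lowest concentration giving complete inhibition of bacterial growth after incubation at 35 °C for 18–24 h. Ciprofloxacin and levofloxacin were run as comparators.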

Klebsiella pneumoniae [5] = test: Antibacterial activity against extended-spectrum beta-lactamase producing Klebsiella pneumoniae 14-18 after 18 to 24 hrs by two-fold serial dilution method; summary of the method: as §1
Staphylococcus aureus [6] = test: Antibacterial activity against methicillin-sensitive Staphylococcus aureus 14-4 after 18 to 24 hrs by two-fold serial dilution method; summary of the method: as §1
Klebsiella pneumoniae [7] = test: Antibacterial activity against Klebsiella pneumoniae 14-1 after 18 to 24 hrs by two-fold serial dilution method; summary of the method: as §1
Enterococcus faecium [8] = test: Antibacterial activity against Enterococcus faecium 14-2 after 18 to 24 hrs by two-fold serial dilution method; summary of the method: as §1
Escherichia coli [9] = test: Antibacterial activity against Escherichia coli ATCC 25922 after 18 to 24 hrs by two-fold serial dilution method; summary of the method: as §1
Pseudomonas aeruginosa [10] = test: Antibacterial activity against Pseudomonas aeruginosa 14-16 after 18 to 24 hrs by two-fold serial dilution method; summary of the method: as §1
[11] = tested on: Staphylococcus epidermidis; test: Antibacterial activity against methicillin-sensitive Staphylococcus epidermidis 14-2 after 18 to 24 hrs by two-fold serial dilution method; summary of the method: as §1
[12] = tested on: Staphylococcus epidermidis; test: Antibacterial activity against methicillin-resistant Staphylococcus epidermidis 14-21 after 18 to 24 hrs by two-fold serial dilution method; summary of the method: as §2
[13] = tested on: Staphylococcus epidermidis; test: Antibacterial activity against methicillin-resistant Staphylococcus epidermidis 14-39 after 18 to 24 hrs by two-fold serial dilution method; summary of the method: as §2
[14] = tested on: Staphylococcus epidermidis; test: Antibacterial activity against methicillin-resistant Staphylococcus epidermidis 14-22 after 18 to 24 hrs by two-fold serial dilution method; summary of the method: as §2
Enterococcus faecalis [15] = test: Antibacterial activity against Enterococcus faecalis 14-1 after 18 to 24 hrs by two-fold serial dilution method; summary of the method: as §1
Klebsiella pneumoniae [16] = test: Antibacterial activity against extended-spectrum beta-lactamase producing Klebsiella pneumoniae 14-17 after 18 to 24 hrs by two-fold serial dilution method; summary of the method: as §1
Enterococcus faecium [17] = test: Antibacterial activity against Enterococcus faecium 14-5 after 18 to 24 hrs by two-fold serial dilution method; summary of the method: as §1
Staphylococcus aureus [18] = test: Antibacterial activity against methicillin-sensitive Staphylococcus aureus 14-3 after 18 to 24 hrs by two-fold serial dilution method; summary of the method: as §1
Enterococcus faecalis [19] = test: Antibacterial activity against Enterococcus faecalis 14-2 after 18 to 24 hrs by two-fold serial dilution method; summary of the method: as §1
Staphylococcus aureus [20] = test: Antibacterial activity against Staphylococcus aureus CMCC 26003 after 18 to 24 hrs by two-fold serial dilution method; summary of the method: as §1
Pseudomonas aeruginosa [21] = test: Antibacterial activity against Pseudomonas aeruginosa 14-14 after 18 to 24 hrs by two-fold serial dilution method; summary of the method: as §1
Klebsiella pneumoniae [22] = test: Antibacterial activity against Klebsiella pneumoniae 14-2 after 18 to 24 hrs by two-fold serial dilution method; summary of the method: as §1
Escherichia coli [23] = test: Antibacterial activity against extended-spectrum beta-lactamase producing Escherichia coli 14-1 after 18 to 24 hrs by two-fold serial dilution method; summary of the method: as §1
Staphylococcus aureus [24] = test: Antibacterial activity against methicillin-resistant Staphylococcus aureus 14-5 after 18 to 24 hrs by two-fold serial dilution method; summary of the method: as §2
Escherichia coli [25] = test: Antibacterial activity against Escherichia coli 14-1 after 18 to 24 hrs by two-fold serial dilution method; summary of the method: as §1
Escherichia coli [26] = test: Antibacterial activity against Escherichia coli 14-2 after 18 to 24 hrs by two-fold serial dilution method; summary of the method: as §1
Enterococcus faecium [27] = test: Antibacterial activity against Enterococcus faecium 14-6 after 18 to 24 hrs by two-fold serial dilution method; summary of the method: as §1
[28] = tested on: Staphylococcus epidermidis; test: Antibacterial activity against methicillin-resistant Staphylococcus epidermidis 14-37 after 18 to 24 hrs by two-fold serial dilution method; summary of the method: as §2
Staphylococcus aureus [29] = test: Antibacterial activity against methicillin-sensitive Staphylococcus aureus 14-1 after 18 to 24 hrs by two-fold serial dilution method; summary of the method: as §1
Streptococcus pneumoniae = test: Antibacterial activity against methicillin-resistant Streptococcus pneumoniae ATCC 19615 after 18 to 24 hrs by two-fold serial dilution method; summary of the method: as §2
Klebsiella pneumoniae [30] = test: Antibacterial activity against extended-spectrum beta-lactamase producing Klebsiella pneumoniae 14-19 after 18 to 24 hrs by two-fold serial dilution method; summary of the method: as §1
Pseudomonas aeruginosa [31] = test: Antibacterial activity against Pseudomonas aeruginosa ATCC 27853 after 18 to 24 hrs by two-fold serial dilution method; summary of the method: as §1
Klebsiella pneumoniae [32] = test: Antibacterial activity against Klebsiella pneumoniae 14-3 after 18 to 24 hrs by two-fold serial dilution method; summary of the method: as §1
Escherichia coli [33] = test: Antibacterial activity against extended-spectrum beta-lactamase producing Escherichia coli 14-2 after 18 to 24 hrs by two-fold serial dilution method; summary of the method: as §1

SMILES	MIC (Pseudomonas aeruginosa [1])	MIC (Klebsiella pneumoniae [2])	MIC (Pseudomonas aeruginosa [3])	MIC (Staphylococcus aureus [4])	MIC (Klebsiella pneumoniae [5])	MIC (Staphylococcus aureus [6])	MIC (Klebsiella pneumoniae [7])	MIC (Enterococcus faecium [8])	MIC (Escherichia coli [9])	MIC (Pseudomonas aeruginosa [10])	MIC [11]	MIC [12]	MIC [13]	MIC [14]	MIC (Enterococcus faecalis [15])	MIC (Klebsiella pneumoniae [16])	MIC (Enterococcus faecium [17])	MIC (Staphylococcus aureus [18])	MIC (Enterococcus faecalis [19])	MIC (Staphylococcus aureus [20])	further results
CO/N=C1/CN(c2c(F)cc3c(=O)c(C(=O)O)cn4c3c2OC[C@@H]4C)CC1CNC1CC1 (stereo partly drawn)	> 64 µg/mL	> 64 µg/mL	64 µg/mL (≈ 144 µM)	> 64 µg/mL	4 µg/mL (≈ 9 µM)	16 µg/mL (≈ 36 µM)	32 µg/mL (≈ 72 µM)	> 64 µg/mL	0.5 µg/mL (≈ 1.12 µM)	64 µg/mL (≈ 144 µM)	> 64 µg/mL	> 64 µg/mL	> 64 µg/mL	> 64 µg/mL	> 64 µg/mL	4 µg/mL (≈ 9 µM)	64 µg/mL (≈ 144 µM)	16 µg/mL (≈ 36 µM)	16 µg/mL (≈ 36 µM)	4 µg/mL (≈ 9 µM)	MIC (Pseudomonas aeruginosa [21]): > 64 µg/mL; MIC (Klebsiella pneumoniae [22]): 32 µg/mL (≈ 72 µM); MIC (Escherichia coli [23]): > 64 µg/mL; MIC (Staphylococcus aureus [24]): 64 µg/mL (≈ 144 µM); MIC (Escherichia coli [25]): > 64 µg/mL; MIC (Escherichia coli [26]): > 64 µg/mL; MIC (Enterococcus faecium [27]): > 128 µg/mL; MIC [28]: 64 µg/mL (≈ 144 µM); MIC (Staphylococcus aureus [29]): 64 µg/mL (≈ 144 µM); MIC (Streptococcus pneumoniae): 8 µg/mL (≈ 18 µM); MIC (Klebsiella pneumoniae [30]): 8 µg/mL (≈ 18 µM); MIC (Pseudomonas aeruginosa [31]): 64 µg/mL (≈ 144 µM); MIC (Klebsiella pneumoniae [32]): > 64 µg/mL; MIC (Escherichia coli [33]): > 64 µg/mL
CO/N=C1/CN(c2c(F)cc3c(=O)c(C(=O)O)cn4c3c2OC[C@@H]4CF)CC1(C)CNC1CC1 (stereo partly drawn)	128 µg/mL (≈ 269 µM)	128 µg/mL (≈ 269 µM)	32 µg/mL (≈ 67.2 µM)	8 µg/mL (≈ 16.8 µM)	32 µg/mL (≈ 67.2 µM)	0.03 µg/mL (≈ 0.063 µM)	> 128 µg/mL	8 µg/mL (≈ 16.8 µM)	2 µg/mL (≈ 4.2 µM)	64 µg/mL (≈ 134 µM)	16 µg/mL (≈ 33.6 µM)	16 µg/mL (≈ 33.6 µM)	2 µg/mL (≈ 4.2 µM)	4 µg/mL (≈ 8.39 µM)	16 µg/mL (≈ 33.6 µM)	32 µg/mL (≈ 67.2 µM)	4 µg/mL (≈ 8.39 µM)	0.03 µg/mL (≈ 0.063 µM)	0.5 µg/mL (≈ 1.05 µM)	< 0.008 µg/mL	MIC (Pseudomonas aeruginosa [21]): 128 µg/mL (≈ 269 µM); MIC (Klebsiella pneumoniae [22]): > 128 µg/mL; MIC (Escherichia coli [23]): 8 µg/mL (≈ 16.8 µM); MIC (Staphylococcus aureus [24]): 4 µg/mL (≈ 8.39 µM); MIC (Escherichia coli [25]): > 128 µg/mL; MIC (Escherichia coli [26]): > 128 µg/mL; MIC (Enterococcus faecium [27]): 16 µg/mL (≈ 33.6 µM); MIC [28]: 16 µg/mL (≈ 33.6 µM); MIC (Staphylococcus aureus [29]): 4 µg/mL (≈ 8.39 µM); MIC (Streptococcus pneumoniae): 0.25 µg/mL (≈ 0.525 µM); MIC (Klebsiella pneumoniae [30]): > 128 µg/mL; MIC (Pseudomonas aeruginosa [31]): 32 µg/mL (≈ 67.2 µM); MIC (Klebsiella pneumoniae [32]): 128 µg/mL (≈ 269 µM); MIC (Escherichia coli [33]): > 128 µg/mL
